Experimental data from ChEMBL document CHEMBL4842326, “Design, synthesis and biological evaluation of 3, 4-disubstituted-imidazolidine-2, 5-dione derivatives as HDAC6 selective inhibitors” (Eur J Med Chem, 2021).
Active and inactive are the calls of the source. No cut-off for these calls is given here.

Tests used:
[1] = Stability of the compound in rabbit plasma assessed as decrease in compound degradation incubated up to 12 hrs by HPLC analysis; format: ADME, cell-free, Oryctolagus cuniculus
[2] = molecular target: T1, Protein deacetylase HDAC6 (Homo sapiens) (UniProt Q9UBN7); test: Potency index, ratio of tubastatin-A IC50 to test compound IC50 for HDAC6 (unknown origin) using Ac-LeuGlyLy-s(Ac)-AMC as substrate preincubated for 10 mins followed by substrate addition and further incubated for 2 hrs by fluorescence microtiter plate reader assay
T1 sequence (whole entry): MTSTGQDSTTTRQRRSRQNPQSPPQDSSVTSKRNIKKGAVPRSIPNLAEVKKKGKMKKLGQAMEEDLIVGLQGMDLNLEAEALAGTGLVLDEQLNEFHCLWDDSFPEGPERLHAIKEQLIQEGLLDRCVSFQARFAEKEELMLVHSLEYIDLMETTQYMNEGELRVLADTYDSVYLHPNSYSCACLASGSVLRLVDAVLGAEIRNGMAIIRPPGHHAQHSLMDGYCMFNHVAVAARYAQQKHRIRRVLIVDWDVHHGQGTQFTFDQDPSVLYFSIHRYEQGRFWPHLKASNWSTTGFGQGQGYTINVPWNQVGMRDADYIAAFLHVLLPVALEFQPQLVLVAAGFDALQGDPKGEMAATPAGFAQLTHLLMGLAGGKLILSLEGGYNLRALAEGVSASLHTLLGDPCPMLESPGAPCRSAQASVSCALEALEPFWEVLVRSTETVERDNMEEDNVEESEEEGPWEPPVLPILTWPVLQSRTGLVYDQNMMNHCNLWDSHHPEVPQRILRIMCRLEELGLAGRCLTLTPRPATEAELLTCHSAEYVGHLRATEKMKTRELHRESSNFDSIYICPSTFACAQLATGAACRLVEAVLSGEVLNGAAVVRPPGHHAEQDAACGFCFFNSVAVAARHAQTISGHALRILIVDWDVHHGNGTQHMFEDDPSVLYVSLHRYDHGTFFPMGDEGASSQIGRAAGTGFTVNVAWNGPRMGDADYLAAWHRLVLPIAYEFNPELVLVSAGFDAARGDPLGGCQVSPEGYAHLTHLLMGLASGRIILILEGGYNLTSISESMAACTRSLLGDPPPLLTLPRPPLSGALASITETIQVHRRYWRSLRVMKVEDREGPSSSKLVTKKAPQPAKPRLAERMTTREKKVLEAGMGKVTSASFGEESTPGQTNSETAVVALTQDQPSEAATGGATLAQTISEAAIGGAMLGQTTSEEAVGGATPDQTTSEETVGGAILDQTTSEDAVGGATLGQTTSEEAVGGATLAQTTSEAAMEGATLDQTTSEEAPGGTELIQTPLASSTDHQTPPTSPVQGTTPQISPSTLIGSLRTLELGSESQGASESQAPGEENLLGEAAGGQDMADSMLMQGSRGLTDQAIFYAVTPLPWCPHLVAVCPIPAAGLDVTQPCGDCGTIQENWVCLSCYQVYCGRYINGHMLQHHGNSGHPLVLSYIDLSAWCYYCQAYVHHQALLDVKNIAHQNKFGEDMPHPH

[3] = test system: HL-60; test: Induction of mitochondrial membrane potential depolarization in human HL-60 cells at 3 uM by fluorescence assay; format: functional, cell-based; details: time hrs <=24, TDE = time-dependent effect
Outline: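 HL-60 cells (1 × 10^6) seeded overnight, exposed to compound or vehicle (0.2% DMSO) for the indicated times, then loaded with TMRE (100 nM) 30 min at 37 °C; washed three times in PBS, fluorescence read at Ex 540/Em 579 nm.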

[4] = molecular target: Histone deacetylase 2 (Homo sapiens, UniProt Q92769)
Chain of Histone deacetylase 2 (Q92769 whole entry): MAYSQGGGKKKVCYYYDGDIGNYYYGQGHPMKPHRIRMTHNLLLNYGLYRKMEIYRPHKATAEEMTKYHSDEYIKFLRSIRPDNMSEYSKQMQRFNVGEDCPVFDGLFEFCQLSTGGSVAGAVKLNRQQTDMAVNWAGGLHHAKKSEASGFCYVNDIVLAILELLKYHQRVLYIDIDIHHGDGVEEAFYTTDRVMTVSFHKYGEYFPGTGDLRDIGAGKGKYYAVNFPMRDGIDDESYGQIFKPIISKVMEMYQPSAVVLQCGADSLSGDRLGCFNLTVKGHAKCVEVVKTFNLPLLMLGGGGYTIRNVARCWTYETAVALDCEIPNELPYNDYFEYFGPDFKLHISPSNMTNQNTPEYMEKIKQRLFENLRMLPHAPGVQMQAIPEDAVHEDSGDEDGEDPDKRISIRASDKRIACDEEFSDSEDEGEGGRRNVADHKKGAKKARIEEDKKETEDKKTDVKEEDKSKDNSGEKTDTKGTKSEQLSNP

[5] = molecular target: T2, Protein deacetylase HDAC6 (Homo sapiens, UniProt Q9UBN7); test: Inhibition of HDAC6 (unknown origin) using Ac-LeuGlyLy-s(Ac)-AMC as substrate preincubated for 10 mins followed by substrate addition and further incubated for 2 hrs by fluorescence microtiter plate reader assay
T2 sequence (Q9UBN7 whole entry): T1 sequence (whole entry)

[6] = organism: Homo sapiens; test: Selectivity ratio of IC50 for HDAC2 (unknown origin) to IC50 for HDAC6 (unknown origin)
[7] = Cytotoxicity against human GEC1 cells assessed as decrease in cell viability after 48 hrs by MTT assay; format: cell-based; details: GEC1, 48 h
Outline: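 Normal cells: HUVECs in RPMI1640 with 10% FBS plus 0.1% heparin, GEC-1 in RPMI1640 with 10% FBS. Seeded 8 h, then treated with serial dilutions for 48 h; 0.5% MTT for 4 h, supernatant removed, DMSO added, absorbance read at 570 nm.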

[8] = test system: HL-60; test: Induction of apoptosis in human HL-60 cells at 3 uM measured after 48 hrs by TUNEL staining based fluorescence microscopy; format: functional, cell-based
Outline: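 HL-60 cells (1 × 10^6/well) given 3 µM compound or vehicle (0.2% DMSO) for 48 h; washed in cold PBS, fixed in paraformaldehyde 30 min, permeabilised with 0.5% Triton X-100 for 5 min, labelled 60 min with FITC-12-dUTP plus terminal deoxynucleotidyl transferase, washed twice, green fluorescence imaged by microscopy.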

[9] = test system: HL-60; test: Induction of apoptosis in human HL-60 cells assessed as viable cells at 3 uM after 48 hrs by Annexin V-FITC/propidium iodide staining based flow cytometric analysis (reference value: 93.4%); format: functional; details: read-out: Activity
Outline: (§1)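 HL-60 cells (1 × 10^6/well) exposed 48 h to compound dilutions, collected, PBS-washed, resuspended in Annexin V-FITC binding buffer, stained with propidium iodide and Annexin V-FITC for 15 min, then analysed by flow cytometry.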

[10] = test system: HL-60; test: Induction of apoptosis in human HL-60 cells assessed as late apoptotic cells at 3 uM after 48 hrs by Annexin V-FITC/propidium iodide staining based flow cytometric analysis (reference value: 1.45%); format: functional; outline: as §1
[11] = test system: HL-60; test: Induction of apoptosis in human HL-60 cells assessed as activation of caspase-3 at 3 uM measured by fluorescence assay; format: functional, cell-based

Stabilty [1]: Stable
Ratio IC50 [2]: 12
IC50 [4]: 12.3 µM
IC50 [5]: 0.0021 µM
Ratio IC50 [6]: 5860
SMILES: O=C(NO)c1ccc(CN2C(=O)C(Cc3ccccc3)N(Cc3cccnc3)C2=O)cc1 (racemic)
Activity [3]: Tde
IC50 [7]: 68.2 µM
Activity [8]: Active
viability at 3 µM [9]: 79.4%
Activity [10]: 10%
Activity [11]: Active
